# In ChEMBL document CHEMBL4428035, “Urea derivates of ursolic, oleanolic and maslinic acid induce apoptosis and are selective cytotoxic for several human tumor cell lines” (Eur J Med Chem, 2016):
# Active and inactive are the calls of the source. The rule behind the calls is not given here.
# What was measured:
# [1] = tested on: FaDu; assay: Cytotoxicity against human FADU cells assessed as reduction in cell proliferation after 96 hrs by sulforhodamine B assay; assay type: functional, cell-based
# [2] = tested on: HT-29; assay: Cytotoxicity against human HT-29 cells assessed as reduction in cell proliferation after 96 hrs by sulforhodamine B assay; assay type: functional, cell-based; conditions: HT-29, 96 h
# [3] = tested on: A549; assay: Cytotoxicity against human A549 cells assessed as reduction in cell proliferation after 96 hrs by sulforhodamine B assay; assay type: functional, cell-based; conditions: A549, 96 h
# [4] = tested on: NIH3T3; assay: Cytotoxicity against mouse NIH/3T3 cells assessed as reduction in cell proliferation after 96 hrs by sulforhodamine B assay; assay type: ADME, cell-based; conditions: NIH3T3, 96 h
# [5] = tested on: 518A2; assay: Cytotoxicity against human 518A2 cells assessed as reduction in cell proliferation after 96 hrs by sulforhodamine B assay; assay type: functional, cell-based; conditions: 518A2, 96 h
# [6] = tested on: MCF7; assay: Cytotoxicity against human MCF7 cells assessed as reduction in cell proliferation after 96 hrs by sulforhodamine B assay; assay type: functional, cell-based; conditions: MCF7, 96 h
# [7] = tested on: SW-1736; assay: Cytotoxicity against human SW1736 cells assessed as reduction in cell proliferation after 96 hrs by sulforhodamine B assay; assay type: functional, cell-based; conditions: SW-1736, 96 h
# [8] = tested on: A2780; assay: Cytotoxicity against human A2780 cells assessed as reduction in cell proliferation after 96 hrs by sulforhodamine B assay; assay type: functional, cell-based; conditions: A2780, 96 h
# [9] = Selectivity index, ratio of EC50 for mouse NIH/3T3 cells to EC50 for human A2780 cells; conditions: NIH/3T3 cells versus A2780 cells
# [10] = tested on: A2780; assay: Cell cycle arrest in human A2780 cells assessed as decrease in G2/M phase at 10 uM after 24 hrs by FACS analysis; assay type: functional, cell-based
# How it was run: (§1)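 Living A2780 cells treated with 10 µM test agent for 24 h and 48 h, then examined for cell-cycle distribution by FACS. Phase populations (Sub-G1, G1/G0, S, G2/M) were quantified by model fitting and expressed as arithmetic means of the population distribution (%).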
# [11] = tested on: A2780; assay: Cell cycle arrest in human A2780 cells assessed as increase in S phase at 10 uM after 24 hrs by FACS analysis; assay type: functional, cell-based; how it was run: as §1
# [12] = tested on: A2780; assay: Induction of apoptosis in human A2780 cells assessed as apoptotic cells at 10 uM after 24 hrs by Annexin V/propidium iodide staining based flow cytometry relative to control; assay type: functional
# How it was run: (§2)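 Annexin V/propidium iodide staining of A2780 cells exposed to 10 µM compound for 24 h and 48 h, read by flow cytometry. Viable, apoptotic, necrotic and secondary-necrotic fractions were reported as relative changes versus untreated control (%).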
# [13] = tested on: A2780; assay: Cell cycle arrest in human A2780 cells assessed as decrease in S phase at 10 uM after 48 hrs by FACS analysis; assay type: functional, cell-based; how it was run: as §1
# [14] = tested on: A2780; assay: Cell cycle arrest in human A2780 cells assessed as decrease in G1/G0 phase at 10 uM after 48 hrs by FACS analysis; assay type: functional, cell-based; how it was run: as §1
# [15] = tested on: A2780; assay: Induction of apoptosis in human A2780 cells assessed as secondary necrotic cells at 10 uM after 24 hrs by Annexin V/propidium iodide staining based flow cytometry relative to control; assay type: functional; how it was run: as §2
# [16] = tested on: A2780; assay: Induction of apoptosis in human A2780 cells assessed as viable cells at 10 uM after 24 hrs by Annexin V/propidium iodide staining based flow cytometry relative to control; assay type: functional; conditions: A2780, 24 h, read-out: Activity; how it was run: as §2
# [17] = tested on: A2780; assay: Cell cycle arrest in human A2780 cells assessed as decrease in G1/G0 phase at 10 uM after 24 hrs by FACS analysis; assay type: functional, cell-based; how it was run: as §1
# [18] = tested on: A2780; assay: Induction of apoptosis in human A2780 cells assessed as necrotic cells at 10 uM after 24 hrs by Annexin V/propidium iodide staining based flow cytometry relative to control; assay type: functional; how it was run: as §2
# [19] = tested on: A2780; assay: Cell cycle arrest in human A2780 cells assessed as increase in subG1 phase at 10 uM after 48 hrs by FACS analysis; assay type: functional, cell-based; how it was run: as §1
Structure (SMILES),EC50 [1] [µM],EC50 [2] [µM],EC50 [3] [µM],EC50 [4] [µM],EC50 [5] [µM],EC50 [6] [µM],EC50 [7] [µM],EC50 [8] [µM],selectivity ratio [9],Activity [10],Activity [11],Activity [12] [%],Activity [13],Activity [14],Activity [15] [%],change in viable cells vs control (%) at 10 µM [16] [%],Activity [17],Activity [18] [%],Activity [19]
CC(=O)O[C@@H]1C[C@]2(C)[C@H]3CC=C4[C@@H]5CC(C)(C)CC[C@]5(C(=O)NCCc5ccccc5)CC[C@@]4(C)[C@]3(C)CC[C@H]2C(C)(C)[C@H]1OC(C)=O,2.8,6.1,9.2,9.5,1.2,5.8,5.2,,,,,,,,,,,,
CO[C@@H]1C[C@]2(C)[C@H]3CC=C4[C@@H]5CC(C)(C)CC[C@]5(C(=O)NCc5ccccc5)CC[C@@]4(C)[C@]3(C)CC[C@H]2C(C)(C)[C@H]1OC,17.2,14.3,15.3,14.7,18.1,14.6,20.5,,,,,,,,,,,,
CC1(C)CC[C@]2(C(=O)NCc3ccccc3)CC[C@]3(C)C(=CC[C@@H]4[C@@]5(C)C[C@H]6OCO[C@@H]6C(C)(C)[C@@H]5CC[C@]43C)[C@@H]2C1,> 30,20.8,> 30,13.9,> 30,16.7,> 30,,,,,,,,,,,,
CC(=O)O[C@H]1C[C@]2(C)[C@H]3CC=C4[C@@H]5[C@@H](C)[C@H](C)CC[C@]5(C(=O)Nc5ccccc5)CC[C@@]4(C)[C@]3(C)CC[C@H]2C(C)(C)[C@H]1OC(C)=O,,7.3,8.9,> 60,3.4,16.4,4.4,3.3,,,,,,,,,,,
CC(=O)O[C@H]1C[C@]2(C)[C@H]3CC=C4[C@@H]5CC(C)(C)CC[C@]5(C(=O)O)CC[C@@]4(C)[C@]3(C)CC[C@H]2C(C)(C)[C@@H]1OC(C)=O,9.5,16.5,15.2,10,11.7,14.8,23.4,6.7,,,,,,,,,,,
CC(=O)O[C@H]1C[C@]2(C)[C@H]3CC=C4[C@@H]5CC(C)(C)CC[C@]5(C(=O)Nc5ccccc5)CC[C@@]4(C)[C@]3(C)CC[C@H]2C(C)(C)[C@H]1OC(C)=O,,2.6,4.9,> 60,2,1.8,2.7,1.3,,,,,,,,,,,
CC(=O)O[C@H]1C[C@]2(C)[C@H]3CC=C4[C@@H]5[C@@H](C)[C@H](C)CC[C@]5(NC(=O)c5ccccc5)CC[C@@]4(C)[C@]3(C)CC[C@H]2C(C)(C)[C@H]1OC(C)=O,,11.7,16.4,14.1,7.9,> 30,14.9,6.7,,,,,,,,,,,
CC(=O)O[C@H]1C[C@]2(C)[C@H]3CC=C4[C@@H]5CC(C)(C)CC[C@]5(NC(=O)c5ccccc5)CC[C@@]4(C)[C@]3(C)CC[C@H]2C(C)(C)[C@H]1OC(C)=O,,6.8,11.1,12.2,3.5,16.8,6.8,3.1,,,,,,,,,,,
CC(=O)O[C@@H]1C[C@]2(C)[C@H]3CC=C4[C@@H]5CC(C)(C)CC[C@]5(C(=O)NCc5ccccc5)CC[C@@]4(C)[C@]3(C)CC[C@H]2C(C)(C)[C@H]1OC(C)=O,3.1,4.7,2.5,33.8,1.5,7.7,,0.5,70,,,,,,,,,,
CC(=O)O[C@H]1C[C@]2(C)[C@H]3CC=C4[C@@H]5[C@@H](C)[C@H](C)CC[C@]5(NC(=O)Oc5ccccc5)CC[C@@]4(C)[C@]3(C)CC[C@H]2C(C)(C)[C@H]1OC(C)=O,,7.6,10.1,> 30,3.1,23.3,5.5,1.6,,,,,,,,,,,
CC1(C)CC[C@]2(C(=O)NCc3ccccc3)CC[C@]3(C)C(=CC[C@@H]4[C@@]5(C)C[C@@H]6O[C@@H]6C(C)(C)[C@@H]5CC[C@]43C)[C@@H]2C1,> 30,26.6,25.8,20.5,15.7,8.6,> 30,8.6,,,,,,,,,,,
CC(=O)O[C@@H]1C[C@]2(C)[C@H]3CC=C4[C@@H]5CC(C)(C)CC[C@]5(C(=O)Nc5ccccc5)CC[C@@]4(C)[C@]3(C)CC[C@H]2C(C)(C)[C@H]1OC(C)=O,1.4,2.9,9.5,16,0.7,3.1,2.9,,,,,,,,,,,,
CC(=O)O[C@@H]1C[C@]2(C)[C@H]3CC=C4[C@@H]5CC(C)(C)CC[C@]5(C(=O)O)CC[C@@]4(C)[C@]3(C)CC[C@H]2C(C)(C)[C@H]1OC(C)=O,17.8,,,,23.1,16.6,,,,,,,,,,,,,
CC1(C)CC[C@]2(C(=O)NCc3ccccc3)CC[C@]3(C)C(=CC[C@@H]4[C@@](C)(CC=O)[C@H](C(C)(C)C=O)CC[C@]43C)[C@@H]2C1,7,8.3,6.9,12.2,6,5.4,7.5,,,,,,,,,,,,
CC(=O)O[C@@H]1[C@H](OC(C)=O)C[C@]2(C)[C@H]3CC=C4[C@@H]5CC(C)(C)CC[C@]5(C(=O)O)CC[C@@]4(C)[C@]3(C)CC[C@H]2C1(C)C,17.3,21.4,20.4,14.2,15.3,17.6,22,10.5,,,,,,,,,,,
CO[C@@H]1C[C@]2(C)[C@H]3CC=C4[C@@H]5CC(C)(C)CC[C@]5(C(=O)NCc5ccccc5)CC[C@@]4(C)[C@]3(C)CC[C@H]2C(C)(C)[C@H]1O,11.4,10.6,21.5,11.9,12.6,11.7,18.1,,,,,,,,,,,,
CC(=O)O[C@H]1C[C@]2(C)[C@H]3CC=C4[C@@H]5CC(C)(C)CC[C@]5(C(=O)O)CC[C@@]4(C)[C@]3(C)CC[C@H]2C(C)(C)[C@H]1OC(C)=O,> 30,18.8,29.1,8,,15.1,> 30,7.2,,,,,,,,,,,
CC(=O)O[C@H]1C[C@]2(C)[C@H]3CC=C4[C@@H]5[C@@H](C)[C@H](C)CC[C@]5(NC(=O)Nc5ccccc5)CC[C@@]4(C)[C@]3(C)CC[C@H]2C(C)(C)[C@H]1OC(C)=O,,16,12.4,> 120,2.5,19.6,6.8,1.5,,,,,,,,,,,
COCO[C@@H]1C[C@]2(C)[C@H]3CC=C4[C@@H]5CC(C)(C)CC[C@]5(C(=O)NCc5ccccc5)CC[C@@]4(C)[C@]3(C)CC[C@H]2C(C)(C)[C@H]1OCOC,17.9,15.9,17.3,15,22.1,15.2,18.2,,,,,,,,,,,,
CC(=O)O[C@H]1C[C@]2(C)[C@H]3CC=C4[C@@H]5CC(C)(C)CC[C@]5(NC(=O)Oc5ccccc5)CC[C@@]4(C)[C@]3(C)CC[C@H]2C(C)(C)[C@H]1OC(C)=O,,8.5,8.5,15.4,4.4,5.8,7.3,2.4,,Active,Active,2,Active,Active,3,-4,Active,-1,Active
CC1(C)CC[C@]2(C(=O)NCc3ccccc3)CC[C@]3(C)C(=CC[C@@H]4[C@@]5(C)C[C@H]6OC(C)(C)O[C@@H]6C(C)(C)[C@@H]5CC[C@]43C)[C@@H]2C1,> 30,25.9,26.4,21.6,29.8,14.6,> 30,12.9,,,,,,,,,,,
